The species entered for data set [1] is Homo sapiens. Description: Inhibition of mitochondrial ATPase in human PANC1 cells assessed as increase in extracellular acidification rate in presence of glucose by seahorse XFe96 analyser based assay. It counts as cell-based. Summed up: (§1)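 Mito stress test on PANC-1 cells: 2 × 10⁴ cells were plated in DMEM overnight. Cells were moved to XF base medium with 1 mM pyruvate and 2 mM GlutaMax, containing 1 g/L glucose (or lacking it for glucose-free runs), then held 30 min at 37 °C without CO2. Injections in order: compound, 1 μM oligomycin, 1 μM FCCP, 0.5 μM rotenone plus 0.5 μM antimycin. OCR and ECAR were taken as mean rates per cycle of 2 min mixing and 3 min acquisition, over 20 or 21 cycles.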

Data set [2] concerns PSN1. Briefly: Cytotoxicity against human PSN1 cells assessed as reduction in cell viability measured after 24 hrs in presence of glucose by MTT assay. It counts as cell-based. As to conditions: psn1, 24 h. Summed up: (§2)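 Cells grown at 37 °C, 5% CO2 in DMEM with 10% FBS. 2.5 × 10⁴ cells/well were seeded in DMEM for 24 h, then PBS-washed and switched to fresh DMEM (+glucose) or glucose-deprived medium. Compound exposure was 24 h. MTT at 0.5 mg/mL was added for 4 h at 37 °C, then 20% SDS for 12 h at 37 °C. Absorbance read at 570 nm.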
On the technique in general: Tetrazolium assays rely on reduction of a dye to a coloured formazan, in cell work by metabolically active cells.

In data set [3] the test system is PANC-1. Description: Cytotoxicity against human PANC1 cells assessed as reduction in cell viability measured after 24 hrs in presence of glucose by MTT assay. It counts as cell-based. As to conditions: panc-1, 24 h. Summed up:
as §2

A short description of data set [4]: Cytotoxicity against human PK8 cells assessed as reduction in cell viability measured after 24 hrs in presence of glucose by MTT assay. It counts as cell-based. Summed up: as §2
For data set [5], the system named is PSN1. Description: Cytotoxicity against human PSN1 cells assessed as reduction in cell viability measured after 24 hrs under glucose-deprived condition by MTT assay. It counts as functional, cell-based. Summed up: as §2
In data set [6] the test system is PANC-1. Briefly: Cytotoxicity against human PANC1 cells assessed as reduction in cell viability measured after 24 hrs under glucose-deprived condition by MTT assay. It counts as functional, cell-based. Summed up: as §2
The species named for data set [7] is Homo sapiens. Description: Cytotoxicity against human PK8 cells assessed as reduction in cell viability measured after 24 hrs under glucose-deprived condition by MTT assay. It counts as functional, cell-based. Summed up:
as §2

In data set [8] the test system is BXPC-3. Description: Cytotoxicity against human BxPC3 cells assessed as reduction in cell viability measured after 24 hrs under glucose-deprived condition by MTT assay. It counts as functional, cell-based. Summed up: as §2
For data set [9], the system named is BXPC-3. Briefly: Cytotoxicity against human BxPC3 cells assessed as reduction in cell viability measured after 24 hrs in presence of glucose by MTT assay. It counts as cell-based. As to conditions: bxpc-3, 24 h. Summed up:
as §2

The species named for data set [10] is Homo sapiens. Description: Inhibition of mitochondrial ATPase in human PANC1 cells assessed as decrease in oxygen consumption rate in presence of glucose by seahorse XFe96 analyser based assay. It counts as cell-based. Summed up: as §1
For data set [11], the species on record is Homo sapiens. Description: Inhibition of mitochondrial ATPase in human PANC1 cells assessed as decrease in oxygen consumption rate at 0.6 ug/ml in absence of glucose by seahorse XFe96 analyser based assay. It counts as cell-based. Summed up:
as §1

The species named for data set [12] is Homo sapiens. Description: Inhibition of mitochondrial ATPase in human PANC1 cells assessed as increase in extracellular acidification rate at 0.6 ug/ml in presence of glucose by seahorse XFe96 analyser based assay. It counts as cell-based. Summed up: as §1
The species named for data set [13] is Homo sapiens. Briefly: Inhibition of mitochondrial ATPase in human PANC1 cells assessed as increase in extracellular acidification rate at 0.6 ug/ml in absence of glucose by seahorse XFe96 analyser based assay. It counts as cell-based. Summed up: as §1
For data set [14], the species on record is Homo sapiens. Briefly: Inhibition of mitochondrial ATPase in human PANC1 cells assessed as decrease in oxygen consumption rate at 0.6 ug/ml in presence of glucose by seahorse XFe96 analyser based assay. It counts as cell-based. Summed up:
as §1

Calls of active or inactive are those of the source. The rule behind the calls is not given here. *1 amine or outer side, *2 acyl side, *3 side chain or, on linkers, in order; H or OH if unused. Where a SMILES comes first, the peptide text is derived from it. [ ]: non-standard residue; d: D form. The star is where a group is joined. ξ: configuration not given here. X1 = CCC(=O)C[C@H](O)C[C@@H](C)C[C@H](N[*:1])C(=O)[*:2]; X3 = CCC(=O)CC(O)CC(C)C[C@H](N[*:1])C(=O)[*:2]; Hexenoyl(2E,4S-Me) = CC[C@H](C)/C=C/C(=O)*; Leu(3R-OH) = CC(C)[C@@H](O)[C@H](N)C(=O)O; NH((S)CH(Me)CH2NMe2) = C[C@@H](CN(C)C)N*; Pro(4S-Me) = C[C@@H]1CN[C@H](C(=O)O)C1; X2 = CCC(C)/C=C/C(=O)*; Aib = CC(C)(N)C(=O)O; βAla = NCCC(=O)O; ξA = CC(N)C(=O)O

As for `CCC(=O)CC(O)CC(C)C[C@H](NC(=O)[C@@H]1C[C@H](C)CN1C(=O)/C=C/C(C)CC)C(=O)N[C@H](C(=O)NC(C)(C)C(=O)N[C@@H](CC(C)C)C(=O)N[C@@H](CC(C)C)C(=O)NC(C)(C)C(=O)NC(C)(C)C(=O)NCCC(=O)NC(C)C(=O)O)[C@H](O)C(C)C` (stereo partly drawn) (X2-[Pro(4S-Me)][X3][Leu(3R-OH)][Aib]LL[Aib][Aib][βAla][ξA]-OH), the inhibition entry in data set [1] and in data set [10] was “inactive” each time. Also, the Activity result in data set [2], in [3], in [4] and in data set [9] was “Non-Toxic” each time. Besides, the result in data set [5], in data set [6], in data set [7] and in data set [8] was inactive.
`CCC(=O)C[C@H](O)C[C@@H](C)C[C@H](NC(=O)[C@@H]1C[C@H](C)CN1C(=O)/C=C/[C@@H](C)CC)C(=O)N[C@H](C(=O)NC(C)(C)C(=O)N[C@@H](CC(C)C)C(=O)N[C@@H](CC(C)C)C(=O)NC(C)(C)C(=O)NC(C)(C)C(=O)NCCC(=O)N[C@@H](C)CN(C)C)[C@H](O)C(C)C` ({Hexenoyl(2E,4S-Me)}-[Pro(4S-Me)][X1][Leu(3R-OH)][Aib]LL[Aib][Aib][βAla]-{NH((S)CH(Me)CH2NMe2)}): the inhibition result in data set [1], in data set [11], in [12], in data set [14] and in [10] was “Active” each time. Besides, the Activity entry in data set [2], in data set [4] and in data set [9] was “Non-Toxic” throughout. For the same compound, in data set [13], the inhibition result is “inactive”. The result in [5], in [6], in data set [7] and in data set [8] was Active.

The values are drawn from ChEMBL document CHEMBL4316650, “Leucinostatin Y: A Peptaibiotic Produced by the Entomoparasitic Fungus Purpureocillium lilacinum 40-H-28” (J Nat Prod, 2019).
